Experimental data as given in ChEMBL document CHEMBL1151742, “Design, synthesis, and characterization of high-affinity, systemically-active galanin analogues with potent anticonvulsant activities” (J Med Chem, 2008).
Calls of active or inactive are those of the source. The rule behind the calls is not given here. Square brackets hold non-standard residues; d marks the D form. Peptide text beside a SMILES is read from it. * marks the point of attachment. Fmoc = O=C(OCC1c2ccccc2-c2ccccc21)*; Palmitoyl = CCCCCCCCCCCCCCCC(=O)*; Cha = N[C@@H](CC1CCCCC1)C(=O)O; AMC = Cc1cc(=O)oc2cc(N*)ccc12; Sar = CNCC(=O)O

Assays:
Mus musculus [1] = test: Anticonvulsant activity in CF1 mouse assessed as inhibition of 6 Hz corneal stimulation-induced limbic seizures at 4 mg/kg, ip administered 60 mins before 6 Hz corneal stimulation; assay type: functional, organism-based; design: dose 4 mg/kg; settings: Limbic system
In short: (§1)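 Each analogue given ip at 4 mg/kg to five groups of CF-1 mice (n = 4 per group), one group per time point. Seizure challenge was 6 Hz corneal stimulation (32 mA for 3 s, corneal electrodes) at 15, 30, 60, 120 or 240 min after dosing. A mouse without a limbic seizure (jaw chomping, vibrissae twitching, forelimb clonus, Straub tail) was counted as protected.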

[2] = Metabolic stability in rat serum assessed as half life at pH 7.5; assay type: ADME, cell-free
In short: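 Peptide (final 20 µM) was incubated in 25% rat serum with 0.1 M Tris-HCl pH 7.5 at 37 °C, serum pre-warmed 10 min. Aliquots taken up to 8 h were quenched with 15% TCA in 40% isopropanol, held 15 min at -20 °C and centrifuged. Intact peptide was measured by reversed-phase HPLC peak area, and half-life was calculated from the disappearance.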

Galanin receptor type 1 = biological target: T1, Galanin receptor type 1 (Homo sapiens, UniProt P47211); test: Displacement of europium-labeled galanin from human GalR1 expressed in HEK293 EBNA cells; assay type: cell-based
T1 sequence (P47211 whole entry): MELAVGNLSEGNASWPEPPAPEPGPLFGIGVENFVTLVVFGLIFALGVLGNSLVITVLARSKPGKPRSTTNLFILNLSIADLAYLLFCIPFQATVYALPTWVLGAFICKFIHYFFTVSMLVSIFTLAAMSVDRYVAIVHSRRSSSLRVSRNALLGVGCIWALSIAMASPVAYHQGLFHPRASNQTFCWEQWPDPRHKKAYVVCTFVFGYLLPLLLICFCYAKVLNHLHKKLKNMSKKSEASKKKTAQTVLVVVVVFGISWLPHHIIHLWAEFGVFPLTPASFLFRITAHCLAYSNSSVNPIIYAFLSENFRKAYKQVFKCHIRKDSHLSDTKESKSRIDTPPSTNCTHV

Galanin receptor type 2 [3] = biological target: T2, Galanin receptor type 2 (Homo sapiens, UniProt O43603); test: Displacement of europium-labeled galanin from human GalR2 expressed in CHO-K1 cells; assay type: cell-based
T2 sequence (O43603 whole entry): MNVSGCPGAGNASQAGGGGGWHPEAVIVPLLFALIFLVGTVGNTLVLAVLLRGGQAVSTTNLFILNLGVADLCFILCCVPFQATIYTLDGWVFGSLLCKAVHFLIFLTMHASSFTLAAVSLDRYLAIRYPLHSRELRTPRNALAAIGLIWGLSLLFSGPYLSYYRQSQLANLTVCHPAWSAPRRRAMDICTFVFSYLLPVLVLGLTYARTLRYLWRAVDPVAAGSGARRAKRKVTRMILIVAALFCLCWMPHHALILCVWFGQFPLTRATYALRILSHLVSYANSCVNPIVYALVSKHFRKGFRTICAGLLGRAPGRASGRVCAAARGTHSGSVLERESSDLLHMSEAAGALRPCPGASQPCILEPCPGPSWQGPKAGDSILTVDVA

Mus musculus [4] = test: Anticonvulsant activity in CF1 mouse assessed as inhibition of 6 Hz corneal stimulation-induced limbic seizures at 4 mg/kg, ip administered 120 mins before 6 Hz corneal stimulation; assay type: functional, organism-based; design: dose 4 mg/kg; settings: Limbic system; in short: as §1
Galanin receptor type 2 [5] = biological target: T2, Galanin receptor type 2; test: Binding affinity to human GalR2
Mus musculus [6] = test: Anticonvulsant activity in CF1 mouse assessed as inhibition of 6 Hz corneal stimulation-induced limbic seizures at 4 mg/kg, ip administered 240 mins before 6 Hz corneal stimulation; assay type: functional, organism-based; design: dose 4 mg/kg; settings: Limbic system; in short: as §1

CCCCCCCCCCCCCCCC(=O)NCCCC[C@@H](NC(=O)[C@H](CCCCN)NC(=O)[C@@H](CCCCN)NC(=O)[C@H]1CCCN1C(=O)CNC(=O)[C@H](CC(C)C)NC(=O)[C@H](CC(C)C)NC(=O)[C@H](Cc1ccc(O)cc1)NC(=O)CNC(=O)[C@H](C)NC(=O)[C@H](CO)NC(=O)[C@H](CC(N)=O)NC(=O)[C@H](CC(C)C)NC(=O)[C@@H](NC(=O)[C@H](Cc1c[nH]c2ccccc12)NC(=O)CNC)[C@@H](C)O)C(=O)N[C@@H](CCCCN)C(N)=O
Activity (Mus musculus [1]): Active

CCCCCCCCCCCCCCCC(=O)NCCCC[C@H](NC(=O)[C@H](CCCCN)NC(=O)[C@H](CCCCN)NC(=O)[C@H](CCCCN)NC(=O)[C@H](CCCCN)NC(=O)[C@H](CC(C)C)NC(=O)[C@H](CC(C)C)NC(=O)[C@H](Cc1ccc(O)cc1)NC(=O)CNC(=O)[C@H](C)NC(=O)[C@H](CO)NC(=O)[C@H](CC(N)=O)NC(=O)[C@H](CC(C)C)NC(=O)[C@@H](NC(=O)[C@H](Cc1c[nH]c2ccccc12)NC(=O)CNC)[C@@H](C)O)C(=O)N[C@@H](CCCCN)C(N)=O (H-[Sar]WTLNSAGYLLKKKKK(Palmitoyl)K-NH2)
half-life [2]: 8.7 h | Ki (Galanin receptor type 1): 41.5 nM | Ki (Galanin receptor type 2 [3]): 215 nM | Activity (Mus musculus [4]): Active

CC(C)C[C@H](NC(=O)[C@H](CC(C)C)NC(=O)[C@H](Cc1ccc(O)cc1)NC(=O)CNC(=O)[C@H](C)NC(=O)[C@H](CO)NC(=O)[C@H](CC(N)=O)NC(=O)[C@H](CC(C)C)NC(=O)[C@@H](NC(=O)[C@@H](N)Cc1c[nH]c2ccccc12)[C@@H](C)O)C(=O)O
Kd (Galanin receptor type 2 [5]): 1.8 nM

CCCCCCCCCCCCCCCC(=O)NCCCC[C@H](NC(=O)[C@H](CCCN=C(N)N)NC(=O)[C@H](CCCN=C(N)N)NC(=O)[C@@H]1CCCN1C(=O)CNC(=O)[C@H](CC(C)C)NC(=O)[C@H](CC(C)C)NC(=O)[C@H](Cc1ccc(O)cc1)NC(=O)CNC(=O)[C@H](C)NC(=O)[C@H](CO)NC(=O)[C@H](CC(N)=O)NC(=O)[C@H](CC(C)C)NC(=O)[C@@H](NC(=O)[C@H](Cc1c[nH]c2ccccc12)NC(=O)CNC)[C@@H](C)O)C(=O)N[C@@H](CCCN=C(N)N)C(N)=O
half-life [2]: 4.8 h | Ki (Galanin receptor type 1): 3.3 nM | Ki (Galanin receptor type 2 [3]): 65.5 nM

CCCCCCCCCCCCCCCC(=O)NCCCC[C@H](NC(=O)[C@H](CCCCN)NC(=O)[C@H](CCCCN)NC(=O)[C@H](CCCCN)NC(=O)[C@@H]1CCCN1C(=O)CNC(=O)[C@H](CC(C)C)NC(=O)[C@H](CC(C)C)NC(=O)[C@H](Cc1ccc(O)cc1)NC(=O)CNC(=O)[C@H](C)NC(=O)[C@H](CO)NC(=O)[C@H](CC(N)=O)NC(=O)[C@H](CC(C)C)NC(=O)[C@@H](NC(=O)[C@H](Cc1c[nH]c2ccccc12)NC(=O)CNC)[C@@H](C)O)C(N)=O
half-life [2]: > 10 h | Ki (Galanin receptor type 1): 1.9 nM | Ki (Galanin receptor type 2 [3]): 22 nM | Activity (Mus musculus [4]): inactive | Activity (Mus musculus [6]): inactive

Cc1cc(=O)oc2cc(NC(=O)[C@@H](CCCCN)NC(=O)[C@H](CC3CCCCC3)NC(=O)OCC3c4ccccc4-c4ccccc43)ccc12 [GALNON] (Fmoc-[Cha]-[dK]-{AMC})
Kd (Galanin receptor type 2 [5]): 24000 nM

CCCCCCCCCCCCCCCC(=O)NCCCC[C@H](NC(=O)[C@H](CCCCN)NC(=O)[C@H](CCCCN)NC(=O)[C@@H]1CCCN1C(=O)CNC(=O)[C@H](CC(C)C)NC(=O)[C@H](CC(C)C)NC(=O)[C@H](Cc1ccc(O)cc1)NC(=O)CNC(=O)[C@H](C)NC(=O)[C@H](CO)NC(=O)[C@H](CC(N)=O)NC(=O)[C@H](CC(C)C)NC(=O)[C@@H](NC(=O)[C@H](Cc1c[nH]c2ccccc12)NC(=O)CN)[C@@H](C)O)C(=O)N[C@@H](CCCCN)C(N)=O
half-life [2]: > 10 h | Ki (Galanin receptor type 1): 5.3 nM | Ki (Galanin receptor type 2 [3]): 22.5 nM | Activity (Mus musculus [4]): inactive | Activity (Mus musculus [6]): inactive
